From ChEMBL document CHEMBL1123986, “Oral absorption of cephalosporin antibiotics. 2. Expanded structure-activity relationships of 7-(arylacetamido)-3-substituted cephalosporins” (1988)
≈ marks a conversion by molar mass, not a printed value.

Key:
[1] = tested on: Escherichia coli; test: Minimum inhibitory concentration against Escherichia coli; type: functional
Method in brief: (§1)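 Agar dilution MIC in μg/mL. […] Organisms not run are marked not tested.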

[2] = tested on: Streptococcus pneumoniae; test: Minimum inhibitory concentration against Streptococcus pneumoniae; type: functional; method in brief: as §1
[3] = tested on: Klebsiella pneumoniae; test: Minimum inhibitory concentration against Klebsiella pneumoniae; type: functional; method in brief: as §1
[4] = tested on: Haemophilus influenzae; test: (§2) Minimum inhibitory concentration against Haemophilus influenzae; type: functional; method in brief: as §1
[5] = tested on: Salmonella typhi; test: Minimum inhibitory concentration against Salmonella typhi; type: functional, Salmonella enterica subsp. enterica serovar Typhi; details: Salmonella enterica
[6] = tested on: Mus musculus; test: Effective dose administered subcutaneously (sc) to 19-21-g random sex ICR mice at 1 hr and 5 hr intervals after intraperitoneal administration of Streptococcus pneumoniae; type: functional
Method in brief: (§3)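 Mouse protection: random-sex ICR mice, 19–21 g, challenged intraperitoneally from a frozen organism pool giving 50–500 LD50 per challenge dose. Drug given sc or po at 1 and 5 h post-infection. Five 2-fold dilution levels per compound, eight mice per dilution.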

[7] = tested on: Mus musculus; test: Effective dose administered orally (po) to 19-21-g random sex ICR mice at 1 hr and 5 hr intervals after intraperitoneal administration of Streptococcus pneumoniae; type: functional; method in brief: as §3
[8] = Ratio of ED50 value evaluated in Staphylococcus aureus by po to sc administration; type: functional
Method in brief: (§4)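 Oral/subcutaneous effective-dose ratio. Both routes were dosed in random-sex ICR mice of 19–21 g at 1 and 5 h after an intraperitoneal challenge of 50–500 LD50 from a frozen organism pool. Each route used five 2-fold dilution levels with eight mice per level, and the po value was divided by the sc value.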

[9] = tested on: Streptococcus pyogenes; test: Efficacy against mouse infections caused by Streptococcus pyogenes measured as Minimum inhibitory concentration
[10] = tested on: Haemophilus influenzae; test: as §2; type: functional; method in brief: as §1; remark: listed apart in the source
[11] = tested on: Staphylococcus aureus; test: Efficacy against mouse infections caused by Staphylococcus aureus measured as Minimum inhibitory concentration
[12] = tested on: Mus musculus; test: Effective dose administered orally (po) to 19-21-g random sex ICR mice at 1 hr and 5 hr intervals after intraperitoneal Streptococcus pyogenes; type: functional; method in brief: as §3
[13] = tested on: Mus musculus; test: Effective dose administered orally (po) to 19-21-g random sex ICR mice at 1 hr and 5 hr intervals after intraperitoneal Staphylococcus aureus; type: functional; method in brief: as §3
[14] = tested on: Streptococcus pyogenes; test: Minimum inhibitory concentration against Streptococcus pyogenes; type: functional; method in brief: as §1
[15] = tested on: Mus musculus; test: Effective dose administered subcutaneously (sc) to 19-21-g random sex ICR mice at 1 hr and 5 hr intervals after intraperitoneal administration of Streptococcus pyogenes; type: functional; method in brief: as §3
[16] = tested on: Klebsiella aerogenes; test: Minimum inhibitory concentration against Enterobacter aerogenes; type: functional; method in brief: as §1
[17] = tested on: Staphylococcus aureus; test: Minimum inhibitory concentration against Staphylococcus aureus; type: functional; method in brief: as §1
[18] = tested on: Mus musculus; test: Effective dose administered subcutaneously (sc) to 19-21-g random sex ICR mice at 1 hr and 5 hr intervals after intraperitoneal administration of Staphylococcus aureus; type: functional; method in brief: as §3
[19] = tested on: Streptococcus pneumoniae; test: Efficacy against mouse infections caused by S. Pneumoniae measured as Minimum inhibitory concentration
[20] = Ratio of ED50 value evaluated in Streptococcus pyogenes by po to sc administration; type: functional; method in brief: as §4

Compound | MIC [1] | MIC [2] | MIC [3] | MIC [4] | MIC [5] | ED50 [6] | ED50 [7] | Ratio [8] | MIC [9] | MIC [10] | MIC [11] | ED50 [12] | ED50 [13] | MIC [14] | ED50 [15] | MIC [16] | MIC [17] | ED50 [18] | MIC [19] | Ratio [20]
O=C(Cc1csc2ccc(Cl)cc12)N[C@@H]1C(=O)N2C(C(=O)O)=C(Cl)CS[C@H]12 | 128 µg/mL (≈ 289 µM) | 0.015 µg/mL (≈ 0.0338 µM) | 64 µg/mL (≈ 144 µM) | 2 µg/mL (≈ 4.51 µM) | 128 µg/mL (≈ 289 µM) | – | – | – | – | – | – | – | – | – | – | – | – | – | – | –
O=C(Cc1csc2ccccc12)N[C@@H]1C(=O)N2C(C(=O)O)=CCS[C@H]12 | 64 µg/mL (≈ 171 µM) | 0.25 µg/mL (≈ 0.668 µM) | > 128 µg/mL | 4 µg/mL (≈ 10.7 µM) | > 128 µg/mL | >10 2mg kg-1 | >10 2mg kg-1 | 3.6 | 0.06 µg/mL (≈ 0.16 µM) | 0.5 µg/mL (≈ 1.34 µM) | 0.25 µg/mL (≈ 0.668 µM) | >10 2mg kg-1 | 2.9 2mg kg-1 | 0.06 µg/mL (≈ 0.16 µM) | 8.2 2mg kg-1 | > 128 µg/mL | 0.25 µg/mL (≈ 0.668 µM) | 0.8 2mg kg-1 | 0.25 µg/mL (≈ 0.668 µM) | –
CO/N=C/c1ccc(OCC(=O)N[C@@H]2C(=O)N3C(C(=O)O)=C(Cl)CS[C@H]23)cc1 | > 128 µg/mL | 0.06 µg/mL (≈ 0.141 µM) | > 128 µg/mL | 4 µg/mL (≈ 9.39 µM) | > 128 µg/mL | – | – | – | – | 1 µg/mL (≈ 2.35 µM) | – | – | – | 0.03 µg/mL (≈ 0.0704 µM) | – | > 128 µg/mL | 0.25 µg/mL (≈ 0.587 µM) | – | – | –
O=C(COc1ccc([N+](=O)[O-])cc1)N[C@@H]1C(=O)N2C(C(=O)O)=C(Cl)CS[C@H]12 | > 128 µg/mL | 0.03 µg/mL (≈ 0.0725 µM) | > 128 µg/mL | 2 µg/mL (≈ 4.83 µM) | > 128 µg/mL | – | – | – | – | 1 µg/mL (≈ 2.42 µM) | – | – | – | 0.015 µg/mL (≈ 0.0362 µM) | – | > 128 µg/mL | 0.25 µg/mL (≈ 0.604 µM) | – | – | –
CC1=C(C(=O)O)N2C(=O)[C@@H](NC(=O)Cc3csc4ccccc34)[C@H]2SC1 | > 128 µg/mL | 1 µg/mL (≈ 2.57 µM) | > 128 µg/mL | 32 µg/mL (≈ 82.4 µM) | > 128 µg/mL | – | – | – | – | 1 µg/mL (≈ 2.57 µM) | – | – | – | 0.5 µg/mL (≈ 1.29 µM) | – | > 128 µg/mL | 1 µg/mL (≈ 2.57 µM) | – | – | –
O=C(Cc1ccccc1)N[C@@H]1C(=O)N2C(C(=O)O)=C(Cl)CS[C@H]12 | – | 0.125 µg/mL (≈ 0.354 µM) | – | – | 4 µg/mL (≈ 11.3 µM) | – | – | – | – | – | – | – | – | – | – | 128 µg/mL (≈ 363 µM) | – | – | – | –
Nc1n[nH]c(SCC(=O)N[C@@H]2C(=O)N3C(C(=O)O)=C(Cl)CS[C@H]23)n1 | 16 µg/mL (≈ 40.9 µM) | 2 µg/mL (≈ 5.12 µM) | 8 µg/mL (≈ 20.5 µM) | 4 µg/mL (≈ 10.2 µM) | 8 µg/mL (≈ 20.5 µM) | – | – | – | – | 2 µg/mL (≈ 5.12 µM) | – | – | – | 1 µg/mL (≈ 2.56 µM) | – | > 128 µg/mL | 4 µg/mL (≈ 10.2 µM) | – | – | –
COc1ccc(CC(=O)N[C@@H]2C(=O)N3C(C(=O)O)=C(Cl)CS[C@H]23)cc1 | 64 µg/mL (≈ 167 µM) | 0.125 µg/mL (≈ 0.327 µM) | 32 µg/mL (≈ 83.6 µM) | 1 µg/mL (≈ 2.61 µM) | 32 µg/mL (≈ 83.6 µM) | – | – | – | – | 1 µg/mL (≈ 2.61 µM) | – | – | – | 0.125 µg/mL (≈ 0.327 µM) | – | > 128 µg/mL | 0.5 µg/mL (≈ 1.31 µM) | – | – | –
O=C(Cc1ccc(O)cc1)N[C@@H]1C(=O)N2C(C(=O)O)=C(Cl)CS[C@H]12 | – | 0.25 µg/mL (≈ 0.678 µM) | – | – | 8 µg/mL (≈ 21.7 µM) | – | – | – | – | – | – | – | – | – | – | – | – | – | – | –
COC1=C(C(=O)O)N2C(=O)[C@@H](NC(=O)Cc3noc(C(Cl)(Cl)Cl)n3)[C@H]2SC1 | > 128 µg/mL | 4 µg/mL (≈ 8.74 µM) | > 128 µg/mL | 32 µg/mL (≈ 69.9 µM) | > 128 µg/mL | – | – | – | – | 32 µg/mL (≈ 69.9 µM) | – | – | – | 4 µg/mL (≈ 8.74 µM) | – | > 128 µg/mL | 16 µg/mL (≈ 35 µM) | – | – | –
O=C(Cc1csc(-c2ccccc2)n1)N[C@@H]1C(=O)N2C(C(=O)O)=C(Cl)CS[C@H]12 | – | – | – | – | > 128 µg/mL | – | – | – | – | – | – | – | – | – | – | > 128 µg/mL | – | – | – | –
O=C(COc1ccccc1)N[C@@H]1C(=O)N2C(C(=O)O)=C(Cl)CS[C@H]12 | – | 0.125 µg/mL (≈ 0.339 µM) | – | – | 64 µg/mL (≈ 174 µM) | – | – | – | – | – | – | – | – | – | – | – | – | – | – | –
C=CC1=C(C(=O)O)N2C(=O)[C@@H](NC(=O)Cc3csc4ccccc34)[C@H]2SC1 | > 128 µg/mL | 0.06 µg/mL (≈ 0.15 µM) | > 128 µg/mL | 4 µg/mL (≈ 9.99 µM) | > 128 µg/mL | 8.4 2mg kg-1 | >16 2mg kg-1 | 4.1 | 0.03 µg/mL (≈ 0.0749 µM) | 4 µg/mL (≈ 9.99 µM) | 0.125 µg/mL (≈ 0.312 µM) | 14.7 2mg kg-1 | 3.12 2mg kg-1 | 0.015 µg/mL (≈ 0.0375 µM) | 3.54 2mg kg-1 | > 128 µg/mL | 0.125 µg/mL (≈ 0.312 µM) | 0.76 2mg kg-1 | 0.03 µg/mL (≈ 0.0749 µM) | 4.2
Nc1nc2cc(CC(=O)N[C@@H]3C(=O)N4C(C(=O)O)=C(Cl)CS[C@H]34)ccc2s1 | 64 µg/mL (≈ 151 µM) | 0.06 µg/mL (≈ 0.141 µM) | 64 µg/mL (≈ 151 µM) | 0.5 µg/mL (≈ 1.18 µM) | 64 µg/mL (≈ 151 µM) | 2.3 mg/kg | > 10 mg/kg | – | 0.03 µg/mL (≈ 0.0706 µM) | 0.5 µg/mL (≈ 1.18 µM) | 0.25 µg/mL (≈ 0.588 µM) | 10 mg/kg | > 10 mg/kg | 0.06 µg/mL (≈ 0.141 µM) | 0.9 mg/kg | > 128 µg/mL | 0.25 µg/mL (≈ 0.588 µM) | 3.54 mg/kg | 0.06 µg/mL (≈ 0.141 µM) | 11
